Assay results as given in publication PMC4336584 (Chemistry & biology, 2015).
Converted amounts (≈) assume the structure as drawn. Like-named read-outs stand apart in the source and are kept apart here.

How the values were obtained:
HIV-1 (NL4.3 virus) [1] = assay: SCID-hu Thy/Liv mouse model of HIV-1 infection; assay type: in vivo, SCID-hu Thy/Liv mice; settings: oral bi-daily 14 days, 50 or 100 mg/kg/day
Outline: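 Human fetal thymus and liver were coimplanted under the kidney capsule of male C.B-17 SCID mice aged 6–8 weeks. Implants were inoculated with NL4-3 by direct injection 18 weeks later; controls received medium. Groups of six received 50 or 100 mg/kg/day by twice-daily oral gavage from day −1 until implant collection 2 weeks post-inoculation. Implant cells were assayed for p24 (ELISA), viral RNA (bDNA) and CD3/CD4/CD8 thymocytes (flow cytometry). Results are means with SD.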

[2] = Plasma protein binding analysis; assay type: in vitro ADME; settings: human
Cytostatic assay = assay type: cell-based; settings: human, Huh 5-2 cells
HIV-1 in CD4+ HeLa cells = assay: CD4+ HeLa HIV-1 inhibitory FACS assay; assay type: cell-based; settings: Human immunodeficiency virus 1, HeLa, 48 h, read-out: HIV-1 HeLa cells IC50
[3] = test system: HCV Gt1b replicon in Huh 5-2 cells; assay: HCV antiviral assay Huh 5-2; assay type: cell-based; settings: Hepatitis C virus, Huh-5-2, 96 h, read-out: HCV Huh5.2 Gt1b replicon EC50
Outline: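 Huh 5-2 cells seeded at 6.5 × 10³/well in DMEM with 250 μg/ml G418 and held 24 hr at 37°C, 5% CO2. Medium then replaced by 3-fold serial dilutions of test compound in complete DMEM without G418. After 4 days at 37°C, luciferase activity read and expressed as percent of untreated controls.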

HIV-1 viral load = settings: 14 days dosing, HIV/HCV co-infected patients; cited from earlier work
[4] = test system: HepG2 cells stably replicating HBV; assay: HBV antiviral assay in cells stably replicating HBV; assay type: cell-based; settings: Hepatitis B virus, 72 h
Outline: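 HepG2 cells stably replicating HBV were treated with test compound at 0.1, 1 or 10 μM, with DMSO as control, for 3 days. Supernatant was then removed and cells were retreated. After a further 72 hr, HBsAg and HBeAg were measured by ELISA and HBV DNA was quantified, all in cell extracts and in triplicate.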

[5] = test system: HCV Huh7 Gt2a replicon (JFH-1); assay: HCV replicon antiviral assay, genotype 2a; assay type: cell-based; settings: Hepatitis C virus, Huh-7, 72 h, read-out: HCV Huh7 Gt2a replicon EC50
Outline: (§1)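 Subgenomic replicon cells were maintained at 37°C, 5% CO2 in DMEM with 10% FBS and 250 μg/ml G418. They were seeded at 5 × 10³ cells/well without G418. Next day, serial dilutions of compound in DMEM plus 5% FBS were added for 72 hr at 37°C. HCV RNA was measured by one-step TaqMan real-time RT-PCR, with ribosomal RNA as the cell-number/cytotoxicity control. EC50 was derived from both measurements.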

[6] = Solubility analysis in PBS pH 7.4; assay type: physicochemical; settings: pH 7.4, aqueous buffer, kinetic from dmso stock
[7] = test system: Huh7 cells transfected with HBV DNA; assay: HBV antiviral assay in cells transfected with HBV DNA; assay type: cell-based; settings: test/control value, day 3, 2 µM
Outline: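 Huh7 cells were transfected with HBV DNA (8 μg) in the presence of 2 μM test compound or DMSO. On day 3, de novo HBsAg in cell extracts or supernatants was quantified by ELISA in triplicate. A test/control value was calculated from these readings.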

[8] = test system: HCV Huh7 Gt1a replicon (H77); assay: HCV replicon antiviral assay, genotype 1a; assay type: cell-based; settings: Hepatitis C virus, Huh-7, 72 h, read-out: HCV Huh7 Gt1a replicon EC50
Outline: as §1

[9] = target: HCV NS5A-cyclophilin A complex (Homo sapiens, UniProt P62937); assay: biochemical
HCV Huh7 Gt1b replicon = assay: HCV replicon antiviral assay, genotype 1b; assay type: cell-based; settings: Hepatitis C virus, Huh-7, 72 h, read-out: HCV Huh7 Gt1b replicon EC50
Outline: as §1

HIV-1 (NL4.3 virus) [10] = settings: 21 days bi-daily dosing at 100 mg/kg; ref Stoddart et al. [29]; cited from earlier work

HCV NS5A-cyclophilin A complex, sequence (P62937 whole entry, one chain of several): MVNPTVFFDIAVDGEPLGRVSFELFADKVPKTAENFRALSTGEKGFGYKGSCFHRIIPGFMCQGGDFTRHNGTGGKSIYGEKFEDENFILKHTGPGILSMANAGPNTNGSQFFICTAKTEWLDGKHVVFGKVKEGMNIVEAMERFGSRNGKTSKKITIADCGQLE

For C/C=C/C[C@@H](C)[C@@H](O)[C@H]1C(=O)N[C@@H](CC)C(=O)N(C)[C@H](C)C(=O)N(CC)[C@@H](C(C)C)C(=O)N[C@@H](C(C)C)C(=O)N(C)[C@@H](CC(C)C)C(=O)N[C@@H](C)C(=O)N[C@H](C)C(=O)N(C)[C@@H](CC(C)C)C(=O)N(C)[C@@H](CC(C)C)C(=O)N(C)[C@@H](C(C)C)C(=O)N1C [Alisporivir], which “overt signs of toxicity” value (HIV-1 (NL4.3 virus) [1]) is on record?
Its value is “No overt signs of toxicity”.

And the fraction unbound at 5 h, 1 µM [2]?
Its fraction unbound at 5 h, 1 µM is < 0.04.

And the CC50 at 3 days (Cytostatic assay)?
The CC50 at 3 days was 11.2 µM.

And the IC50 (HIV-1 in CD4+ HeLa cells)?
Its IC50 is 1500 ± 240 nM.

And the EC50 [3]?
Its EC50 is 96 ± 23 nM.

And the “mean drop in viral load” value (HIV-1 viral load)?
Its value is ~ 1 log.

What about the IC50 ([4]; read-out: HBV Huh7 stable HBV DNA IC50) of the same compound?
The IC50 was > 10 µM.

And the IC50 ([4]; read-out: HBV Huh7 stable HBeAg IC50)?
The IC50 was > 10 µM.

What about the IC50 ([4]; read-out: HBV Huh7 stable HBsAg IC50) of the same compound?
Its IC50 is > 10 µM.

What about the EC50 [5] of the same compound?
Its EC50 is 102 ± 8 nM.

And the solubility at 4 h [6]?
Its solubility at 4 h is 15 µM (≈ 18.2 µg/mL).

And the “HBV HepG2 transfected HBsAg T/C d3 at 2uM” value [7]?
Its value is 18%.

What about the EC50 [8] of the same compound?
The EC50 was 98 ± 11 nM.

And the IC50 [9]?
The IC50 was 240 ± 20 nM.

What about the EC50 (HCV Huh7 Gt1b replicon) of the same compound?
Its EC50 is 76 ± 5 nM.

For COC(=O)N[C@H](C(=O)N[C@@H](Cc1ccccc1)[C@@H](O)CN(Cc1ccc(-c2ccccn2)cc1)NC(=O)[C@@H](NC(=O)OC)C(C)(C)C)C(C)(C)C [atazanavir], which “viral RNA reductions” value (HIV-1 (NL4.3 virus) [10]) is on record?
Its value is 1–4 log10.

Which “viral RNA reductions” value (HIV-1 (NL4.3 virus) [10]) does the source give for O=C1Nc2ccc(Cl)cc2[C@@](C#CC2CC2)(C(F)(F)F)O1 [efavirenz] here?
Its value is 1–4 log10.

For Nc1nc(=O)n([C@@H]2CS[C@H](CO)O2)cc1F [emtricitabine], which “viral RNA reductions” value (HIV-1 (NL4.3 virus) [10]) is on record?
Its value is 1–4 log10.

For Cc1ccnc2c1NC(=O)c1cccnc1N2C1CC1 [nevirapine], which “viral RNA reductions” value (HIV-1 (NL4.3 virus) [10]) is on record?
Its value is 1–4 log10.
